Where “and” joins values, the source holds several entries; their conditions need not be identical. Equal entries are not always repeated.
How the values were obtained:
[1] = molecular target: hNudt16 (Homo sapiens, UniProt Q96DE0); experiment: 5′ cap hydrolysis of analog-capped RNA25 with hNudt16; type: biochemical; conditions: 30 min reaction with hNudt16; for % of hydrolysis SP6 product: RNA made with SP6 polymerase; for % of hydrolysis T7 product: RNA made with T7 polymerase
In short: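 Substrate: 50 ng 25-nt cap-analog RNA with trimmed 3′ ends. Digested with 2.5 µM hNudt16 in 40 mM Tris pH 7.9, 100 mM NaCl, 6 mM MgCl2, 2 mM DTT for 30 min at 37°C. Stopped with formamide loading dye, 5 min at 75°C. Run on 15% polyacrylamide/7 M urea, SYBR Gold stain. Hydrolysis = densitometric % loss of capped band; mean ± SD, three experiments. Orientation inferred from hydrolysis pattern.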

[2] = molecular target: T1, SP6 RNA polymerase (Enterobacteria phage SP6, UniProt P06221); experiment: Efficiency of cap analog incorporation into short RNA25 in IVT; type: biochemical; conditions: RNA25nt, densitometry
T1 sequence (P06221 1-874): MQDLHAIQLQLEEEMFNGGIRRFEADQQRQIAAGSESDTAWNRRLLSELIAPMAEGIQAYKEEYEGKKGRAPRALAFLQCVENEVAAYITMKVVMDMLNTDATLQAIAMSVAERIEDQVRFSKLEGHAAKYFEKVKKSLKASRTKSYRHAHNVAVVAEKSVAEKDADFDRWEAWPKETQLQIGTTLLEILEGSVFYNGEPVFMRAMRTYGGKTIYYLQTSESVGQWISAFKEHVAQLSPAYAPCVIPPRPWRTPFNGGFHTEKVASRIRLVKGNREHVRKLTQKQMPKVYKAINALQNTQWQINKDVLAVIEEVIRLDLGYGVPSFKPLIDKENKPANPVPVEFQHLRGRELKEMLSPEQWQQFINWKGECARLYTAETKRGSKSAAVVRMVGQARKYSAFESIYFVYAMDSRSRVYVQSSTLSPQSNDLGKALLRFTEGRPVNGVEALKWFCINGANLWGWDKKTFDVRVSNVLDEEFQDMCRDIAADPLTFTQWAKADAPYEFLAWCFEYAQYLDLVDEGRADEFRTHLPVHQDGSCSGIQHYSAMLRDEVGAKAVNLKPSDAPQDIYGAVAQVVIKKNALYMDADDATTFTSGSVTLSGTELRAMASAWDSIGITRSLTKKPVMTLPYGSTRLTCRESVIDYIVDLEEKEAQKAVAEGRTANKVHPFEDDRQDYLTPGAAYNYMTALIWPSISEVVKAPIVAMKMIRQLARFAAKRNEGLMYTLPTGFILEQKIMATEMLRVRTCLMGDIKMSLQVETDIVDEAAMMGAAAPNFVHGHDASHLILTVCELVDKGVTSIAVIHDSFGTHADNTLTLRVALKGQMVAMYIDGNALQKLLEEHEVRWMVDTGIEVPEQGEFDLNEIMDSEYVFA
In short: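 DNase I digestion. 3′ ends trimmed with DNAzyme (30 pmol per 400 ng RNA, 50 mM Tris pH 7.4, 50 mM MgCl2, 1 h, 37°C), giving 25-nt RNA. Capped versus uncapped pppRNA bands quantified densitometrically.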

[3] = system: Rabbit reticulocyte lysate; experiment: Translation of luciferase mRNA capped with cap analogs in RRL system; type: biochemical; conditions: for Relative cap-dependent translation efficiency / Relative translation efficiency: Rabbit reticulocyte lysate; for Relative cap-dependent translation efficiency: relative to m^7GpppG; for Relative translation efficiency: relative to m^7GpppG-capped transcript
In short: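 Firefly luciferase mRNA made by SP6 transcription of PCR template, 1 h at 37°C, with 0.5 mM ATP/CTP/UTP, 0.1 mM GTP, 0.5 mM cap analog (cap:GTP 5:1). Then DNase I treatment. Translated in 40% Flexi rabbit reticulocyte lysate with 0.01 mM amino acids, 0.9 mM Mg acetate, 190 mM K acetate. Lysate preincubated 60 min at 30°C, then 60 min with mRNA. Luciferase luminescence expressed relative to m7GpppG-capped mRNA.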

[4] = molecular target: murine eIF4E (Mus musculus, UniProt P63073); experiment: Thermal stability of eIF4E by DSF in the presence of cap analogs; type: binding; conditions: for Tm (at 100 μM of ligand): murine eIF4E, 100 μM ligand, apo form 38.42; for ΔTm (at 100 μM of ligand): in relation to eIF4E in apo form
In short: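 Murine eIF4E (aa 28–217), 4 μM final, with 5× SYPRO Orange in HEPES/KOH pH 7.2, 100 mM KCl, 0.5 mM EDTA, 1 mM DTT. Test compound at 100 μM final (single point) or 1–100 μM series. Heated 22–95°C at 0.5°C/30 sec, fluorescence read each step. Normalized signal fitted to a two-state denaturation model for Tm. ΔTm is relative to apo eIF4E. Apparent Kd is from ΔTm change with rising ligand concentration.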

[5] = molecular target: cap-dependent translation in RRL system; type: biochemical, rabbit; conditions: inhibition of ARCA-mRNA luciferase translation in RRL system; mean ± SD
In short: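 Flexi rabbit reticulocyte lysate preincubated 60 min at 30°C under cap-dependent conditions. Then m2^7,3′O GpppG-capped firefly luciferase mRNA was added together with increasing concentrations of cap analog, and incubated a further 60 min at 30°C. Luminescence read immediately. IC50 by nonlinear regression; mean ± SD of ≥3 independent replicates. Ratio expresses IC50 relative to m7GpppG control.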

[6] = system: cap-dependent translation; conditions: translation inhibition; ref Wojcik et al. 2021; cited from earlier work

hNudt16, sequence (Q96DE0 whole entry): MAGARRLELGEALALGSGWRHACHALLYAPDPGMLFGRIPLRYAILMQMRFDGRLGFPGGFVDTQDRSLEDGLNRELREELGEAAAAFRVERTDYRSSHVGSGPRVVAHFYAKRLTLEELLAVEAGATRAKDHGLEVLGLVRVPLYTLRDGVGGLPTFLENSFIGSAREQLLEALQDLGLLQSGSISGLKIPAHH
murine eIF4E, sequence (P63073 28-217): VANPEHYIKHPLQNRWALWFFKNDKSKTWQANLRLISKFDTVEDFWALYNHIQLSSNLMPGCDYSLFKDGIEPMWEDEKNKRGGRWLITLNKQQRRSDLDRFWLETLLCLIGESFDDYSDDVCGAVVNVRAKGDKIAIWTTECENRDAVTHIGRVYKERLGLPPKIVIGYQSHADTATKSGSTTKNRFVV

Compound	% of hydrolysis SP6 product [1]	% of hydrolysis T7 product [1]	capped fraction (capping efficiency) [2]	translation level in comparison to m^7GpppG-capped transcript ([3]; RRL)	Relative cap-dependent translation efficiency [3]	Relative translation efficiency [3]	Tm (at 100 μM of ligand) [4]	Relative translation efficiency ([3]; listed as m2^7,3'-OGpppG)	ΔTm (at 100 μM of ligand) [4]	ΔTm (at 100 μM of ligand) ([4]; listed as m2^7,3'OGpppG)	IC50 [5]	IC50 [6]
Nc1nc2c(ncn2[C@@H]2O[C@H](COP(=O)(O)OP(=O)(O)OP(=O)(O)OC[C@H]3O[C@@H](n4cnc5c(=O)[nH]c(N)nc54)[C@H](O)[C@@H]3O)[C@@H](O)[C@H]2O)c(=O)[nH]1 [GpppG]	86.2 ± 3.9% and 86.18%	82.06%	85.3 ± 0.8%									
Nc1nc2c(ncn2[C@@H]2O[C@H](COP(=O)(O)OP(=O)(O)OP(=O)(O)OC[C@H]3O[C@@H](n4cnc5c(N)ncnc54)[C@H](O)[C@@H]3O)[C@@H](O)[C@H]2O)c(=O)[nH]1 [ApppG]				~10%	0	0.09 ± 0.06	38.62 °C					
CO[C@H]1[C@@H](O)[C@H]([n+]2cn(C)c3c(=O)[nH]c(N)nc32)O[C@@H]1COP(=O)([O-])OP(=O)(O)OP(=O)(O)OC[C@H]1O[C@@H](n2cnc3c(=O)[nH]c(N)nc32)[C@H](O)[C@@H]1O [m2^7,3′OGpppG]	8.7 ± 2.0%	4.81%	65.8 ± 2.4%		1.53 ± 0.20	1.47	47.53 °C	1.47 ± 0.17	around 10 °C	9.11 °C		
Cn1c[n+]([C@@H]2O[C@H](COP(=O)(O)OP(=O)([O-])OP(=O)(O)OC[C@H]3O[C@@H](n4cnc5c(=O)[nH]c(N)nc54)[C@H](O)[C@@H]3O)[C@@H](O)[C@H]2O)c2nc(N)[nH]c(=O)c21 [m^7GpppG]	45.74%	32.24%	74.3 ± 3.5%		1	1	48.10 °C				8.94 ± 0.86 µM	11.4 ± 2.4 µM

From article PMC9891257 (RNA, 2023)
